The values below come from ChEMBL document CHEMBL1240410, “Cytotoxicity against cholangiocarcinoma cell lines of zerumbone derivatives” (Eur J Med Chem, 2010).

The source made the active and inactive calls. The rule behind the calls is not given here.

Holding throughout (format): functional, cell-based
The nature of assay [1]: Cytotoxicity against human KKU100 cells. In short, it runs like this:
(§1)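 SRB assay: cells seeded at 0.5–1.0 × 10^5 cells/mL and held 24 h at 37 °C. Compounds added in triplicate at final 0.025, 0.16, 0.8, 4 and 20 µg/well, with 0.1% DMSO as solvent control. Exposure was 72 h at 37 °C, plus a 1 h starting-cell plate. Cells fixed with TCA, stained with SRB, OD read at 510 nm. IC50 taken as 50% reduction of control protein increase.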

Assay [2] can be described thus: Cytotoxicity against human KKU-M139 cells. The method in brief: as §1
The nature of assay [3]: Cytotoxicity against human KKU-M156 cells. In short, it runs like this:
as §1

A short description of assay [4]: Cytotoxicity against human KKU-M213 cells. In short, it runs like this: as §1
A short description of assay [5]: Cytotoxicity against human KKU-M214 cells. In short, it runs like this: as §1
The next assay relates to KKU100. Briefly: Cytotoxicity against human KKU100 cells at 75 uM.
The next assay relates to KKU-M139. Briefly: Cytotoxicity against human KKU-M139 cells at 75 uM.
A further assay deals with KKU-M156. Briefly: Cytotoxicity against human KKU-M156 cells at 75 uM.
The test system of the next assay is KKU-M213. Briefly: Cytotoxicity against human KKU-M213 cells at 75 uM.
The next assay concerns KKU-M214. Description: Cytotoxicity against human KKU-M214 cells at 75 uM.

`C/C1=C\CC(C)(C)C(C#N)CC(=O)/C(C)=C/CC1` (stereo not given): the half-inhibitory concentration (IC50) in [1] was 25.7 µM; in [2], 55.9 µM; in assay [3], 37.3 µM; in assay [4], 45.1 µM; in [5], 54.5 µM.

With `C/C1=C\CC(C)(C)/C=C/C(=O)/C(C)=C/CC1`, the outcome in the assay on KKU100, with KKU-M139, in the assay with KKU-M156, in the assay with KKU-M213 and in the assay on KKU-M214 was inactive.

`C/C1=C\CC(C)(C)/C=C/C(=O)[C@H](C)[C@H](N(C)C)CC1`: the result in the assay with KKU100, with KKU-M139, with KKU-M156, with KKU-M213 and in the assay on KKU-M214 was inactive.

Take `C/C1=C\CC(C)(C)C(C#N)CC(=O)[C@H](C)[C@H](N(C)C)CC1` (stereo not given in full): the outcome in the assay with KKU100, with KKU-M139, with KKU-M156, in the assay with KKU-M213 and with KKU-M214 was inactive.

On to `CCCCN(C(C)=O)[C@@H]1CC/C(C)=C/CC(C)(C)/C=C/C(=O)[C@@H]1C`, for which the result in the assay on KKU100, in the assay on KKU-M139, in the assay on KKU-M156, with KKU-M213 and in the assay with KKU-M214 was inactive.

For the compound `C/C1=C\CC(C)(C)/C=C/C(=O)[C@H](C)[C@H](N)CC1` (racemic), the IC50 in assay [1] is 16.4 µM; in [2], 63.3 µM; in [3], 69 µM; in assay [4], 51.9 µM; in assay [5], 59.6 µM.

Compound `C/C1=C\CC[C@@]2(C)O[C@H]2CC(C)(C)/C=C/C1=O` (racemic) displayed an IC50 in assay [5] of 52.6 µM. Also, the outcome with KKU100, in the assay on KKU-M139, in the assay with KKU-M156 and in the assay on KKU-M213 was inactive.

Regarding `C[C@H]1C(=O)/C=C/C(C)(C)C[C@@H]2O[C@]2(C)CC[C@H]1N` (racemic), in assay [5], the midpoint of inhibition, the IC50, lay at 18.3 µM. Further, the outcome with KKU100, in the assay with KKU-M139, with KKU-M156 and in the assay with KKU-M213 was inactive.

`C/C1=C\CC(C)(C)[C@H](C#N)CC(=O)[C@H](C)[C@H](C#N)CC1` (racemic) came in with a half-inhibitory concentration (IC50) in assay [5] of 66.5 µM. In addition, the result in the assay on KKU100, in the assay with KKU-M139, in the assay on KKU-M156 and in the assay on KKU-M213 was inactive.

Consider `CCCCN[C@@H]1CC/C(C)=C/CC(C)(C)/C=C/C(=O)[C@@H]1C` (racemic), for which the IC50 in [4] is 36.6 µM; in [5], 41.6 µM. Further, the result in the assay with KKU100, with KKU-M139 and in the assay with KKU-M156 was inactive.

Turning to `CCCCN[C@@H]1CC/C(C)=C/CC(C)(C)/C=C/[C@H](O)[C@@H]1C` (racemic), the IC50 is 35.3 µM in [1]; 19.6 µM in assay [2]; 26.3 µM in [3]; 27.2 µM in assay [4]; 16.1 µM in assay [5].

Regarding `CCCCN[C@@H]1CC[C@@]2(C)O[C@H]2CC(C)(C)/C=C/C(=O)[C@@H]1C` (racemic), the IC50 in assay [1] was found to be 16.5 µM; in assay [3] it was 48.2 µM; in assay [4], 37.6 µM; in [5], 51 µM. Moreover, the result in the assay with KKU-M139 was inactive.

For the compound `C/C1=C\CC(C)(C)/C=C/C(=O)[C@H](C)[C@H](NCc2ccccc2)CC1` (racemic), the result in the assay with KKU100, with KKU-M139, in the assay with KKU-M156, with KKU-M213 and in the assay on KKU-M214 was inactive.

As for `C/C1=C\CC(C)(C)/C=C/C(O)/C(C)=C/CC1` (racemic), the outcome in the assay with KKU100, in the assay on KKU-M139, in the assay on KKU-M156, in the assay on KKU-M213 and with KKU-M214 was inactive.

In the case of `C/C1=C\CC(C)(C)/C=C/[C@H](O)[C@@]2(C)O[C@H]2CC1` (racemic), the outcome in the assay with KKU100, with KKU-M139, with KKU-M156, in the assay with KKU-M213 and with KKU-M214 was inactive.

For the compound `CC(=O)N[C@@H]1CC/C(C)=C/CC(C)(C)/C=C/C(=O)[C@@H]1C` (racemic), the result with KKU100, with KKU-M139, with KKU-M156, in the assay with KKU-M213 and with KKU-M214 was inactive.

Turning to `CC(=O)N[C@@H]1CC/C(C)=C/CC(C)(C)/C=C/[C@H](O)[C@@H]1C` (racemic), the outcome with KKU100, with KKU-M139, in the assay on KKU-M156, in the assay with KKU-M213 and in the assay with KKU-M214 was inactive.

Consider `CC(=O)N[C@@H]1CC[C@@]2(C)O[C@H]2CC(C)(C)/C=C/C(=O)[C@@H]1C` (racemic), for which the result with KKU100, in the assay with KKU-M139, with KKU-M156, in the assay on KKU-M213 and in the assay with KKU-M214 was inactive.

Take `CC(=O)OC1/C=C/C(C)(C)C/C=C(\C)CC/C=C/1C` (racemic): the outcome in the assay with KKU100, with KKU-M139, in the assay on KKU-M156, with KKU-M213 and with KKU-M214 was inactive.

For `C[C@H]1C(=O)/C=C/C(C)(C)C[C@@H]2O[C@]2(C)CC[C@H]1NCc1ccccc1` (racemic), the result in the assay with KKU100, in the assay with KKU-M139, with KKU-M156, with KKU-M213 and with KKU-M214 was inactive.

As for `Cc1c2ccncc2c(C)c2c1[nH]c1ccccc12` [ELLIPTECINE], the IC50 was found to be 25.2 µM in assay [1]; 4.5 µM in assay [2]; 9.34 µM in assay [3]; 1.62 µM in [4]; 1.01 µM in [5].

Usually IC50 stands for the concentration that gives 50% inhibition. High values mean weaker potency, low ones greater potency.
